From paper PMC7616001 (Journal of medicinal chemistry, 2022)

Key:
HeLa [1] = assay: MTT assay, 72 h continuous exposure, HeLa cells; assay type: cell-based, human
How it was run: (§1)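 Ovarian lines grown in RPMI with 10% FBS and 1% penicillin/streptomycin; A2780Cis kept on 2 μM cisplatin 3 days each week. HeLa grown in DMEM with the same supplements. 3 × 10^3 cells/well, overnight, then serial dilutions of DMSO stocks (final DMSO ≤0.1%); cisplatin stock in PBS. 72 h continuous exposure, MTT 0.5 mg/mL 3 h, formazan in DMSO, A570 normalised to untreated. IC50 from curves; ≥3 independent experiments.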

A2780 = assay: MTT assay, 72 h continuous exposure, A2780 cells; assay type: cell-based, human
How it was run: as §1

HeLa [2] = assay: 72 h crystal violet; assay type: cell-based, human
How it was run: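 Seeding and dosing as for MTT: 3 × 10^3 cells/well, overnight, final DMSO ≤0.1%, 72 h exposure. Wells washed with PBS and fixed in 4% paraformaldehyde for 15 min. Crystal violet stained, dried, dissolved in 96% ethanol and A570 read. IC50 derived from dose–response curves.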

HeLa cells [3] = assay: Trypan blue dye exclusion cell proliferation assay; assay type: cell-based, human
How it was run: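 HeLa seeded in 24‑well plates. Next day, some wells trypsinised, stained with trypan blue and live cells counted by hemocytometer as the 0 h value. Remaining wells left untreated or dosed at various concentrations. Viable cells counted at 24, 48, 72, 96 and 120 h and plotted against time.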

HeLa cells [4] = assay: Whole cell uptake by ICP-MS; assay type: cell-based, human; conditions: 10 μM
How it was run: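 2 × 10^6 cells per 60 mm plate, grown overnight. Incubated 4 h in fresh medium containing 10 μM test compound. Washed three times with PBS, detached with trypsin and counted for per‑cell metal uptake.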

[5] = Stability in DMSO and aqueous media by 1H NMR; assay type: physicochemical; conditions: up to 48 h
How it was run: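 About 2 mM test compound in DMSO-d6 was mixed with 666 mM NaCl in D2O to give 100 mM NaCl final in DMSO/D2O (85/15, v/v). 1H NMR spectra were recorded at regular intervals up to 48 h.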

[6] = Reversible aquation and anation by 1H NMR; assay type: physicochemical; conditions: DMSO/D2O without NaCl, within 10 min
How it was run: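 1H NMR in DMSO/D2O. At 10 min, 666 mM NaCl in D2O added to give 100 mM NaCl in DMSO/D2O (85:15 v/v). Spectra recorded at regular intervals up to 60 min.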

[7] = test system: zebrafish sub-intestinal venous plexus (SIVP) angiogenesis; assay: Zebrafish SIVP angiogenesis model; assay type: in vivo, zebrafish (Danio rerio); conditions: 20/30/40 μM from 26 hpf, imaged at 72 hpf
How it was run: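 Test compound stock 5 mM in DMSO, diluted in E3 to final 20, 30 or 40 μM; DMSO vehicle at 10 μL/mL E3. Four 26 hpf Tg(etv2:EGFP) embryos per 1 mL. Raised to 72 hpf at 28 °C for confocal analysis of the sub‑intestinal venous plexus.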

HeLa cells [8] = assay: Intracellular distribution between nucleus and cytoplasm, ICP-MS; assay type: cell-based, human; conditions: 10 μM, 24 h exposure
How it was run: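 5 × 10^6 HeLa per 100 mm plate, grown overnight. Exposed 24 h to 10 μM test compound, with 10 μM cisplatin as comparator. PBS‑washed, trypsinised, counted. Nuclear and cytoplasmic fractions isolated with a commercial kit. Protein measured by BCA assay, metal by ICP‑MS. Three experiments of ≥3 replicates.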

Cyclic voltammetry = assay type: physicochemical; conditions: acetonitrile, 0.1 M NEt4BF4
ROS level in HeLa cells = assay: H2DCF-DA intracellular ROS assay; assay type: cell-based, human; conditions: 10 μM, 1-8 h
How it was run: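 HeLa plated at 10 × 10^3 per well, grown overnight, then exposed to 10 μM test compound for 1, 2, 4 or 8 h. Washed with PBS and loaded with 10 μM H2DCF‑DA for 30 min. Washed again, phenol red‑free DMEM added, fluorescence read immediately. Three biological replicates.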

[9] = test system: O2•− radicals in HeLa cells; assay: Flow cytometric quantification of superoxide radicals with DHE probe; assay type: cell-based, human; conditions: 10 μM, 4 h
How it was run: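 HeLa seeded at 0.75 × 10^6 cells per six‑well plate well, grown overnight, then treated 4 h at 10 μM. Cells trypsinised, washed with ice‑cold PBS and spun at 1200 rpm, 5 min, 4 °C. Probe‑stained cells analysed by flow cytometry, approximately 20,000 cells per sample.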

ΔΨm of HeLa cells = assay: JC-1 mitochondrial membrane potential assay, flow cytometry; assay type: cell-based, human; conditions: 24 h, even at 1/4 × IC50/24h (10 μM)
[10] = test system: IRE1α, ATF6, p-elF2α, unfolded proteins in HeLa cells; assay: Western blot of polyubiquitinated proteins and ER-stress marker proteins; assay type: cell-based, human; conditions: 24 h
How it was run: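 HeLa cells, about 2 × 10^6 at 80–90% confluency, were treated for 24 h with test compound at 10, 20 or 40 μM, with celastrol as positive control. RIPA lysates with protease inhibitors were heated in Laemmli buffer (90 °C, 10 min), resolved on 10/12% SDS-PAGE and transferred to PVDF. Membranes were blocked in 2% milk and probed overnight at 4 °C with primary antibodies (1:1000), then with HRP secondary antibodies.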

[11] = test system: PARP, p53, cleaved caspase 3 in HeLa cells; assay: Western blot of apoptosis-related marker proteins; assay type: cell-based, human; conditions: 24 h
How it was run: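 ~2 million HeLa per 60 mm dish, grown to 80–90% confluency, treated 24 h at 10, 20 or 40 μM. Lysed in RIPA buffer with protease inhibitors. Membranes blocked with 2% skim milk in 0.1% Tween 20 for 30 min. Primary antibody 1:1000 overnight at 4 °C; HRP secondary antibody.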

[12] = test system: RIP1 and RIP3 in HeLa cells; assay: Western blot of necroptosis marker proteins; assay type: cell-based, human; conditions: 24 h
How it was run: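 Western blot for RIP1/RIP3: about 2 × 10^6 HeLa cells at 80–90% confluency were given test compound (10, 20, 40 μM) for 24 h, with shikonin as a reference necroptosis inducer. Cells were lysed in RIPA with protease inhibitors and run on 10/12% SDS-PAGE, then transferred to PVDF. Membranes were blocked in 2% milk, probed with primary antibody (1:1000, overnight, 4 °C), then with HRP secondary antibody (0.75:1000).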

Cc1ccc(C(C)C)cc1.O=C(C=C([O-])C(F)(F)F)[c-]1cccc1.[Cl-].[Fe+2].[Ru+2].c1cc[cH-]c1 [Compound 1, [(η^6-p-cymene)Ru(1,1,1-trifluoro-4-oxo-4-ferrocenyl-but-2-en-2-olate)Cl]]
fold higher potency compared to oxaliplatin (HeLa [1]; HeLa cells, 72 h MTT): 1.6 fold | IC50 (HeLa [1]; read-out: IC50 HeLa, 72 h continuous exposure, MTT assay): 1300 ± 300 nM | fold more potent compared to Ru1, Ru3 and Ru4 (A2780; A2780 cells): 3−18 fold | IC50 (A2780; read-out: IC50 A2780, 72 h continuous exposure, MTT assay): 2500 ± 300 nM | IC50 from CV assay compared to IC50 from MTT assay (HeLa [2]; HeLa and A2780, 72 h): ~ 3 fold | IC50 (HeLa [2]; read-out: IC50 (CV assay) HeLa, 72 h CV assay): 4400 ± 1700 nM | effect on number of viable cells (HeLa cells [3]; 5 and 10 μM): time-dependent antiproliferative effect | effect on number of viable cells (HeLa cells [3]; 20 and 40 μM): exerted antitumor activity by killing cells | fold higher accumulation than 3 (HeLa cells [4]; 4 h): 3.5 fold | times lower cellular accumulation compared to 4 (HeLa cells [4]; 4 h): 1.6 times | whole cell uptake (HeLa cells [4]; 4 h): 57 ± 9.7 pmol/10^6 cells | whole cell uptake (HeLa cells [4]; 4 h exposure): 57.0 ± 9.7 picomole Ru/10^6 cells | stability in DMSO [5]: no change was detected in the ^1H NMR spectrum up to 48 h | stability in DMSO-d6/D2O containing 100 mM NaCl [5]: no significant spectral changes were observed up to 48 h | fraction aquated [6]: ~ 95% | effect on SIVP angiogenesis (SIVP area, number of compartments) [7]: dose-dependent antiangiogenic effects | metal content in nuclear fraction relative to cytoplasmic fraction (HeLa cells [8]): ~ 2.5 times | oxidation potential (vs Fc^+/0) (Cyclic voltammetry): 321 mV | intracellular ROS level (H2DCF-DA) (ROS level in HeLa cells): significant increase in ROS | level of O2•− radicals relative to untreated control [9]: ~ 19 fold | effect on ΔΨm (JC-1 red/green) (ΔΨm of HeLa cells): dramatic decrease in ΔΨm | unfolded (polyubiquitinated) proteins ([10]; 10-40 μM): dose-dependent upregulation of unfolded proteins | IRE1α and ATF6 levels [10]: significant upregulation of both IRE1α and ATF6 | p-elF2α level (PERK arm) [10]: did not increase the level of the downstream protein p-elF2α | apoptosis markers (PARP cleavage, p53, cleaved caspase 3) ([11]; cisplatin 10 μM, 1 at 1/4 × IC50 to IC50): none of these apoptosis markers were upregulated | PARP level ([11]; western blot): significant upregulation of PARP | expression level of RIP1 and RIP3 [12]: increased the expression level of RIP1 and RIP3
